Screens (PubChem BioAssay)
Rows were chosen to be rich in hits. Some 1.6% of all compounds tested hit in one or more screens of this group.
CTSL1 counter: cathepsin L1 inhibition, PFM18AAP counter-screen; recombinant F. hepatica cathepsin L1, Z-Leu-Arg-MCA fluorescence; inhibition, % at 5.96 µM; 300,000 tested, 0.49% active; AID 1906;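 active = inhibition above the mean of all tested compounds plus 3 SD, set per screening campaign, cut at about 17% in these data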;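 also: 0% = plate median of test compound wells and 100% = 1 µM Z-Phe-Ala-diazomethylketone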
UCH37 inh: human UCH37 deubiquitinating enzyme inhibition; 330,000 tested, 0.33% active; purified proteasome/UCH37, Ub-AMC cleavage fluorescence; inhibition, % (concentration not given with the values); AID 588478; Q9Y5K5;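 active = mean inhibition over replicate wells above about 20%, limit read from the data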;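 also: 0% = compound-free wells with enzyme and 100% = wells lacking proteasome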
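System: Proteasome-associated human UCH37 deubiquitinase; Input: 0.15 nM proteasome in added enzyme buffer; Also added: Ub-AMC substrate from 1 µM stock; Incubation: 30 min compound-proteasome preincubation then 25 min substrate reaction, room temperature; Detection: fluorescence, ex 355 nm, em 460 nm; Read-out: % inhibition of Ub-AMC cleavage fluorescence; Benchmarks: no-proteasome and no-compound wells.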
HKDC1 inh: inhibitors of human hexokinase HKDC1; inhibition, % at 20 µM; recombinant HKDC1, G6PDH/diaphorase resazurin coupled fluorescence; 340,000 tested, 0.16% active;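 active = inhibition above about 35% when tested at 20 µM, limit read from the data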;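 also: plate controls were DMSO wells with enzyme for no effect and DMSO wells lacking enzyme for full effect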
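Test system: recombinant HKDC1 (HK5) hexokinase enzyme, produced in-house / Doses: 20 µM test compound, 1% DMSO / Timing: 90 min, room temperature / Detection: G6PDH/diaphorase-coupled fluorescence, 1 mM NADP, 100 µM resazurin, 525/613 nm / Control set: DMSO wells with and without enzyme mix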
GSTO1 counter: GSTO1 inhibition, counter-screen for RBBP9 inhibitors; P78417; recombinant GSTO1, activity-based probe fluorescence polarization; inhibition, % at 5.96 µM; 300,000 tested, 1.1% active;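 active = inhibition above the campaign mean inhibition plus 3 SD, cut at about 35% in these data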;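 also: 0% = GSTO1-1 with DMSO and 100% = wells lacking GSTO1-1 enzyme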
Target sequence (P78417 whole entry, looked up): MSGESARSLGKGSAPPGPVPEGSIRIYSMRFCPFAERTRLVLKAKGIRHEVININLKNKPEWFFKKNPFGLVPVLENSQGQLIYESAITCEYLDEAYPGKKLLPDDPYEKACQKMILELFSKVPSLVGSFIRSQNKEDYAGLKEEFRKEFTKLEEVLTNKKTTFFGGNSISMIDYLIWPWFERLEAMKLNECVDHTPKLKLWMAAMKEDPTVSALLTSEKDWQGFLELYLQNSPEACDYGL
TDP2 absorb: blocks human TDP2 phosphodiesterase activity; inhibition, % at 12.8 µM; recombinant TDP2, T5PNP hydrolysis, p-nitrophenol absorbance 415 nm; 370,000 tested, 0.34% active;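 active = inhibition above the mean of all tested compounds plus 3 SD, set per campaign, cut at about 25% in these data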;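 also: 0% = DMSO with enzyme and 100% = buffer with substrate but no TDP2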
Target sequence (O95551 whole entry, looked up): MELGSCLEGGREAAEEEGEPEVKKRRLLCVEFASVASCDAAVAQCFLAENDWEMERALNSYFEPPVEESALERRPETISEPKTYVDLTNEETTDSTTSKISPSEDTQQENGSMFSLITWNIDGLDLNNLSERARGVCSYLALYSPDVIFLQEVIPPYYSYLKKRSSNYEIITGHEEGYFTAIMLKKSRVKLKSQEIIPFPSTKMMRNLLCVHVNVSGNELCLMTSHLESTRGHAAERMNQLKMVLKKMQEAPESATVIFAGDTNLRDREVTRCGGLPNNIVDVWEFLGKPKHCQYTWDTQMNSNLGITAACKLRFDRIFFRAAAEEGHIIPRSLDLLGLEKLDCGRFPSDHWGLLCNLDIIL
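Assay system: Recombinant human TDP2 | Quantity: 120 nM TDP2 per well | Incubation: 2 h at 37 °C | Signal: Epi absorbance | Evaluation: Percent inhibition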
PAD4 FP inh: PAD4 (human) enzyme inhibition; Q9UM07; recombinant PAD4, RCA probe fluorescence polarization; inhibition, % at 6.36 µM; 330,000 tested, 0.41% active; AID 485272;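 active = percent inhibition above a cutoff equal to the mean of all tested compounds plus 3 SD, cut at about 15% in these data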;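 also: 0% = PAD4 with RCA probe and DMSO and 100% = probe without PAD4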
GSTO1 inh conf: confirmation of human GSTO1 inhibitors; shares compounds with GSTO1 counter; recombinant GSTO1, probe fluorescence polarization; 2,400 tested, 54% active; inhibition, % at 5.96 µM;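 active = inhibition above the primary screen's cutoff, its mean inhibition plus 3 SD, cut at about 35% in these data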;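 also: loss of polarization as inhibitors block binding of rhodamine sulfonate ester activity probe; 0% = GSTO1 with DMSO and 100% = wells lacking GSTO1 enzyme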
* marks the source's active call; other numbers are inactive results; / = no result shown.

SMILES	CTSL1 counter	UCH37 inh	HKDC1 inh	GSTO1 counter	TDP2 absorb	PAD4 FP inh	GSTO1 inh conf
COc1cc(-c2nnc(SCc3cc(=O)oc4cc(O)c(O)cc34)o2)cc(OC)c1OC	2.2	6.9	29.5	59.4*	1.3	1.7	39.3*
CCOc1ccc2nc(N3C(=O)/C(=C/c4ccccc4)NC3=S)sc2c1	4.5	13.7	3.6	58.9*	-6.7	3.3	55.3*
CC(N)=Nc1ccc([N+](=O)[O-])cc1	0.1	5.5	-8.2	2.1	-6.6	-1.6	/
O=C1C(NS(=O)(=O)c2cccs2)=C(N2CCN(c3cccc(C(F)(F)F)c3)CC2)C(=O)c2ccccc21	0.3	3.5	13.2	48.2*	6.2	-9.0	13.7
CCc1cccc(NC(=O)CSC2=NS(=O)(=O)c3ccccc32)c1	3.3	8.9	-2.1	54.6*	3.7	8.7	1.4
CCOC(=O)C1=C(C)N(c2ccc(OCC)cc2)C(=O)/C1=C\c1ccco1	0.2	4.6	6.7	11.2	-9.9	-5.1	/
Cc1cc(C(=O)NN=Cc2c(C)nn(-c3ccccc3)c2C)c(C)o1	/	2.1	/	/	/	/	/
CCOC(=O)C1C2C=CC3(CN(c4ccccc4CC)C(=O)C13)O2 (centres undefined)	0.4	2.3	-2.6	4.0	-8.0	-3.0	/
O=[N+]([O-])c1ccc2[nH]c(O)c(N=NC(=S)Nc3cccnc3)c2c1	6.3	9.1	4.1	41.7*	-4.9	-3.8	65.4*
NC(=NN=Cc1cccs1)SC1CC(=O)N(c2cccc([N+](=O)[O-])c2)C1=O (centres undefined)	/	3.5	/	/	/	/	/
COc1ccc2nc(N3C(=O)/C(=C/c4ccccc4)NC3=S)sc2c1	3.9	11.0	10.1	42.4*	-1.2	-14.8	56.5*
Cc1cc(=O)n2[nH]c(N)c(N=Nc3ccccc3)c2n1	1.2	15.9	-9.4	8.1	2.1	-8.7	/
CCCCOc1ccc(C=NNC(=O)c2nnn(-c3nonc3N)c2C)cc1	/	-1.4	/	/	/	/	/
CC1(OC(=O)C2CCCC2)C(=O)C=C2C=C(C3CC3)OC=C2C1=O (centres undefined)	-3.8	/	/	21.8	/	-0.8	/
CCN(CC)c1ccc(C(=O)NN=Cc2ccc(OC)cc2OC)cc1	/	-22.4	/	/	/	/	/
COc1cc(C=NNC(=O)c2nc(C)cc(C)n2)ccc1O	/	5.6	/	/	/	/	/
Cc1ccc(-c2c[n+](Cc3ccc(Cl)cc3)c3n2CCC3)cc1	-1.6	3.3	-6.5	1.3	-8.0	6.2	/
CCSc1ncc(C=NNc2ccccc2)n1C	/	1.8	/	/	/	/	/
O=C1c2cccnc2-c2ncccc21	-1.3	2.0	-2.9	-0.1	-8.6	-0.2	/
CC(=O)c1cccc(Oc2cc(NN3CCCCC3)c([N+](=O)[O-])cc2[N+](=O)[O-])c1	3.7	5.8	3.6	44.2*	9.0	6.2	28.9
S=c1[nH]nc(COc2ccccc2)n1N=Cc1ccc(Br)cc1	/	0.0	/	/	/	/	/
Cc1cc(C)c[n+](-c2nc3ccccc3nc2C(=C=[N-])C#N)c1	0.0	-3.3	-12.8	44.6*	-0.4	0.9	29.2
CCc1ccc[n+](-c2nc3ccccc3nc2C(=C=[N-])C#N)c1	3.0	2.6	0.4	52.6*	1.8	-11.6	41.9*
CC(=O)N(Cc1cc(=O)[nH]c2ccccc12)c1ccccc1	2.3	1.8	-4.6	-2.4	11.9	5.5	/
Cc1ccc(C=NNC(=O)c2cc(-c3ccccc3)nc3ccccc23)o1	/	0.8	/	/	/	/	/
SMILES	CTSL1 counter	UCH37 inh	HKDC1 inh	GSTO1 counter	TDP2 absorb	PAD4 FP inh	GSTO1 inh conf
Oc1cc(O)c2c(c1)O[C@H](c1ccc(O)c(O)c1)[C@H](O)C2	-0.1	/	-1.9	39.6*	2.0	-1.6	6.6
Fc1ccc(CSc2ncnc3scc(-c4ccccc4)c23)cc1	4.8	0.6	7.4	1.1	-8.6	-0.8	/
O=C(CSc1nnc(-c2ccco2)o1)c1ccc([N+](=O)[O-])cc1	5.3	7.8	0.9	46.8*	8.2	-10.5	24.4
Cc1cc(C(=O)CCl)c(C)n1CCc1ccccc1	16.8*	5.7	23.8	79.1*	4.4	-6.1	97.2*
CCOC(=O)C1=C(C)OC(N)=C(C#N)C1c1c(C)nn(-c2ccccc2)c1Cl (centres undefined)	-8.5	0.7	2.6	-2.9	6.6	-3.4	/
CCOC(=O)Cc1csc(NC(=O)NC2(C(F)(F)F)Oc3cc(Cl)c(Cl)cc3O2)n1	-0.7	2.3	2.3	44.2*	-11.8	-3.9	7.7
CC/C(=N/Nc1ccccc1C)c1cnnc(SC)n1	1.2	/	-4.8	44.1*	-3.4	-3.9	2.3
Cc1nc2c(O)cccc2cc1CO	2.9	-0.8	8.2	49.9*	-5.8	2.0	4.0
Cc1nc2sc3c(c2c(=O)n1N=Cc1ccco1)CCCC3	/	4.1	/	/	/	/	/
Cc1cccc(NC(=O)CSc2nnc(-c3ccco3)c(-c3ccco3)n2)c1C	5.2	/	17.4	42.2*	/	-8.0	16.1
COCCNC(=S)NN=C1CC(C)CC(C)(C)C1 (centres undefined)	/	-0.6	/	/	/	/	/
CCc1cc[n+](-c2nc3ccccc3nc2[N-]S(=O)(=O)c2ccc(Br)s2)cc1	-0.8	3.3	3.4	0.4	1.4	-1.0	/
CCCC[n+]1ccn(C2=C([O-])c3ccccc3C(=O)/C2=N\S(=O)(=O)c2ccc(Br)cc2)c1	7.1	19.3	2.2	78.3*	3.2	-9.9	74.2*
COC(=O)[C@H](Cc1ccccc1)NC(=O)N1Cc2ccccc2C[C@H]1C(=O)OC	-2.9	4.8	0.3	2.5	-6.5	-4.6	/
Oc1ccc(/C=N/Nc2cc(N3CCCC3)nc(N3CCCC3)n2)cc1O	0.1	/	15.3	46.5*	-3.7	1.1	78.9*
CCOC(=O)C1=C(C)N(c2ccc(C)cc2)C(=O)/C1=C\c1ccc(O)c(OC)c1	7.0	3.6	14.2	46.1*	4.3	-3.9	7.0
CCOc1ccc2ccccc2c1C=NNC(=O)c1ccc(C)nc1	/	-12.0	/	/	/	/	/
Cc1ccc(C(=O)N/C(=C\c2ccc(-c3ccccc3[N+](=O)[O-])o2)C(=O)NCCCN(C)C)cc1	2.9	14.3	12.6	43.7*	18.5	-11.0	7.2
COc1ccccc1N1CCN(S(=O)(=O)c2cccs2)CC1	-4.1	-0.5	-5.1	0.9	-5.8	-3.0	/
CSc1ccccc1NC(=O)COC(=O)c1ccccc1Cc1ccccc1	5.8	2.4	-5.8	68.8*	7.4	-0.9	3.8
CC(=O)Nc1ccc(-c2cc(NC(C)=O)n(-c3ccccc3)n2)cc1	3.1	2.6	-1.7	-5.7	5.7	-6.8	/
CC(C)c1ccc(C=NNC(=O)CCNC(=O)c2ccccc2)cc1	/	2.0	/	/	/	/	/
COC(=O)CCC(=O)OC1(C)C(=O)C=C2C=C3CCCN3C=C2C1=O (centres undefined)	2.0	7.3	12.2	38.3*	8.4	-9.3	10.4
COc1ccc2nc(-n3c(C)ccc3C)sc2c1	-5.0	3.2	-2.8	19.5	0.1	1.1	/
Cc1ccc(C=Nn2nnnc2N)o1	/	9.0	/	/	/	/	/
COc1ccc(NC(=O)c2cccnc2Cl)c(S(=O)(=O)N2CCOCC2)c1	-0.9	0.3	14.9	-1.8	4.4	-5.0	/
